Experimental findings from ChEMBL document CHEMBL1133891, “Substituted 4-phenyl-2-(phenylcarboxamido)-1,3-thiazole derivatives as antagonists for the adenosine A(1) receptor” (Bioorg Med Chem Lett, 2001) are described below.

One test addresses T1, Adenosine receptor A1 (Rattus norvegicus, UniProt P25099).
T1 sequence (P25099 whole entry): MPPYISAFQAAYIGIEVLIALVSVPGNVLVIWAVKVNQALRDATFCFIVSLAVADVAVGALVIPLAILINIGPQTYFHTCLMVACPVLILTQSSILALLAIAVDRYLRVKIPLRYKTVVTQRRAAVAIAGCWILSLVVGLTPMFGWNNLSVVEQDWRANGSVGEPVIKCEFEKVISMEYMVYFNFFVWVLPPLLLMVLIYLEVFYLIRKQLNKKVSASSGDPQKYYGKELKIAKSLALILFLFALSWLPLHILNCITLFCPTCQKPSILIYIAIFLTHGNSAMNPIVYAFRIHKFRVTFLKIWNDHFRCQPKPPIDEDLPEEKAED
The test is described as follows: Displacement of [3H]DPCPX from Adenosine A1 receptor of rat cortical membrane. The method in brief:
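Competition binding on rat brain cortex membranes, displacing the A1 radioligand [3H]DPCPX. Displacement experiments run without GTP.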
A general note: In a radioligand displacement assay an active substance lowers the binding of a labelled ligand.

Test [1] has as its target T2, Adenosine receptor A3 (Homo sapiens) (UniProt P0DMS8).
T2 sequence (whole entry): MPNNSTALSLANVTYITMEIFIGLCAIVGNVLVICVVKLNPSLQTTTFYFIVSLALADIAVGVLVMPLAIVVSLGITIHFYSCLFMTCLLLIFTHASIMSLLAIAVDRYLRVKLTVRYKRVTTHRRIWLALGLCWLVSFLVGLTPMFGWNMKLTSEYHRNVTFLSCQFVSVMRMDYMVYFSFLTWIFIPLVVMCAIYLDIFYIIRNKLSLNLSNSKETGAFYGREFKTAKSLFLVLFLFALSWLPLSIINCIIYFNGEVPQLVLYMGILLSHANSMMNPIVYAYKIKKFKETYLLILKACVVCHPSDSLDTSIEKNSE
The test is described as follows: Percent displacement of [125I]-AB MECA from human Adenosine A3 receptor expressed in HEK 293 cells at 1 uM. Format: cell-based. Particulars: HEK293.

Test [2] addresses Adenosine receptor A2a (Rattus norvegicus) (UniProt P30543). The test is described as follows: Percent displacement of [3H]ZM-241385 from A2A receptor in rat striatal membrane at 10 uM. Type of test: cell membranes. Particulars: Striatum.

Sequence of Adenosine receptor A2a (Rattus norvegicus) (P30543 whole entry): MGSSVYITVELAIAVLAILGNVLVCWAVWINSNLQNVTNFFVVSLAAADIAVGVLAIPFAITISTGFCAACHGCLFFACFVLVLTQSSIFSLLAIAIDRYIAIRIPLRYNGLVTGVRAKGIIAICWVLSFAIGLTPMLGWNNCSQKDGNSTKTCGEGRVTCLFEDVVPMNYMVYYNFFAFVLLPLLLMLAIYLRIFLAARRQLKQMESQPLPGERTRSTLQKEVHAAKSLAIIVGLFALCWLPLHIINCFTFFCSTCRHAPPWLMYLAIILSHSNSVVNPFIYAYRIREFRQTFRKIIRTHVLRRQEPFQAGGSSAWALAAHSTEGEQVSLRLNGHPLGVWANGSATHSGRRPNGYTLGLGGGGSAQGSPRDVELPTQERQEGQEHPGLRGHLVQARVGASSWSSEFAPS

As usually defined, the Ki is a measure of affinity in units of concentration, obtained from inhibition or displacement. The low end stands for higher affinity, the high end for lower affinity. In turn, `O=C(Nc1nc(-c2ccccc2)cs1)c1ccc(C(F)(F)F)cc1` gave a Ki on Adenosine receptor A1 of 165 nM. Moreover, the Displacement in test [1] was found to be 18%; in test [2] it was 0%.

As to `O=C(Nc1nc(-c2ccccc2)cs1)c1ccc(Cl)cc1Cl`, affinity at Adenosine receptor A1 was put at a Ki of 58 nM. Further, the figures for the Displacement in test [1] and in test [2] were 22% and 17%, respectively.

The compound `O=C(Nc1nc(-c2ccccc2)cs1)c1ccc(Cl)c(Cl)c1` came in with a Ki on Adenosine receptor A1 of 59 nM. The Displacement in test [1] was determined as 20%; in test [2], 6%.

As for `O=C(Nc1nc(-c2ccccc2)cs1)c1cccc(Cl)c1`, the affinity at Adenosine receptor A1 corresponds to a Ki of 86 nM. For the same compound, the Displacement in test [1] stood at 42%; in test [2] it was 3%.

Consider `CC(C)(C)c1ccc(C(=O)Nc2nc(-c3ccccc3)cs2)cc1`, for which the figures for the Displacement in test [1] and in test [2] were 27% and 2%, respectively.

On to `Cc1ccc(C(=O)Nc2nc(-c3ccccc3)cs2)cc1`, for which, on Adenosine receptor A1, the Ki turned out to be 36 nM. For the same compound, the figures for the Displacement in test [1] and in test [2] were 66% and 13%, respectively.

On Adenosine receptor A1, `O=C(Nc1nc(-c2ccccc2)cs1)c1ccc(Br)cc1` came in with a Ki of 33 nM. Moreover, the Displacement in test [1] amounted to 58%; in test [2], 14%.

On Adenosine receptor A1, `O=C(Nc1nc(-c2ccccc2)cs1)c1ccc([N+](=O)[O-])cc1` registered an inhibition constant Ki of 22 nM. In addition, the Displacement in test [1] amounted to 35%; in test [2], 9%.

In turn, `O=C(Nc1nc(-c2ccccc2)cs1)c1ccc(Cl)cc1` registered a Ki at Adenosine receptor A1 of 18 nM. Further, the Displacement was 63% in test [1] and 15% in test [2].

In turn, `O=C(Nc1nc(-c2ccccc2)cs1)c1ccccc1` showed a Ki on Adenosine receptor A1 of 39 nM. Also, the Displacement in test [1] is 42%; in test [2] it was 21%.
